According to ChEMBL document CHEMBL1142492 (J Med Chem, 2008):
pIC50: −log10 of the molar value.

How the values were obtained:
[1] = target: Serine/threonine-protein kinase pim-2 (Homo sapiens) (UniProt Q9P1W9); test: Inhibition of PIM2 at 3 uM
[2] = target: Phosphatidylinositol 5-phosphate 4-kinase type-2 beta (Homo sapiens) (UniProt P78356); test: Inhibition of PIP5K2B at 3 uM
[3] = target: Serine/threonine-protein kinase 35 (Homo sapiens) (UniProt Q8TDR2); test: Inhibition of STK35 at 3 uM
[4] = target: Serine/threonine-protein kinase TAO1 (Homo sapiens) (UniProt Q7L7X3); test: Inhibition of TAOK1 at 3 uM
[5] = target: Tyrosine-protein kinase Tec (Homo sapiens) (UniProt P42680); test: Inhibition of TEC at 3 uM
[6] = target: Serine/threonine-protein kinase SIK1 (Homo sapiens) (UniProt P57059); test: Inhibition of SNF1LK at 3 uM
[7] = target: SRSF protein kinase 1 (Homo sapiens) (UniProt Q96SB4); test: Inhibition of SRPK1 at 3 uM
[8] = target: Dual specificity protein kinase TTK (Homo sapiens) (UniProt P33981); test: Inhibition of TTK at 3 uM
[9] = target: Serine/threonine-protein kinase ULK1 (Homo sapiens) (UniProt O75385); test: Inhibition of ULK1 at 3 uM
[10] = target: Serine/threonine-protein kinase ULK2 (Homo sapiens) (UniProt Q8IYT8); test: Inhibition of ULK2 at 3 uM
[11] = target: Serine/threonine-protein kinase tousled-like 2 (Homo sapiens) (UniProt Q86UE8); test: Inhibition of TLK2 at 3 uM
[12] = target: TRAF2 and NCK-interacting protein kinase (Homo sapiens) (UniProt Q9UKE5); test: Inhibition of TNIK at 3 uM
[13] = target: Activated CDC42 kinase 1 (Homo sapiens) (UniProt Q07912); test: Inhibition of TNK2 at 3 uM
[14] = target: Epidermal growth factor receptor (Homo sapiens) (UniProt P04626+P00533+Q15303+P21860); test: Inhibition of EGFR L747-T751del,Sins mutant at 3 uM; type: protein assay
[15] = system: Epidermal growth factor receptor (Homo sapiens), P00533 [L858R]; test: Inhibition of EGFR L858R mutant at 3 uM; type: protein assay
Summary of the method: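 Single-concentration kinase panel scoring: each value is the percentage of enzyme activity remaining relative to a DMSO-only control. An activity statistically indistinct from DMSO control was scored "no hit".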

[16] = target: Serine/threonine-protein kinase LATS1 (Homo sapiens) (UniProt O95835); test: Inhibition of LATS1 at 3 uM
[17] = target: Inhibitor of nuclear factor kappa-B kinase subunit alpha (Homo sapiens) (UniProt O15111); test: Inhibition of IKK-alpha at 3 uM
[18] = target: Inhibitor of nuclear factor kappa-B kinase subunit beta (Homo sapiens) (UniProt O14920); test: Inhibition of IKK-beta at 3 uM
[19] = target: Mitogen-activated protein kinase kinase kinase kinase 4 (Homo sapiens) (UniProt O95819); test: Inhibition of MAP4K4 at 3 uM
[20] = target: MAP kinase-activated protein kinase 5 (Homo sapiens) (UniProt Q8IW41); test: Inhibition of MAPKAPK5 at 3 uM
[21] = target: MAP/microtubule affinity-regulating kinase 3 (Homo sapiens) (UniProt P27448); test: Inhibition of MARK3 at 3 uM
[22] = target: Hepatocyte growth factor receptor (Homo sapiens) (UniProt P08581); test: Inhibition of MET at 3 uM
[23] = target: Tyrosine-protein kinase ITK/TSK (Homo sapiens) (UniProt Q08881); test: Inhibition of ITK at 3 uM
[24] = target: Muscle, skeletal receptor tyrosine-protein kinase (Homo sapiens) (UniProt O15146); test: Inhibition of MUSK at 3 uM
[25] = target: Serine/threonine-protein kinase MRCK beta (Homo sapiens) (UniProt Q9Y5S2); test: Inhibition of MRCKB at 3 uM
[26] = target: cGMP-dependent protein kinase 1 (Homo sapiens) (UniProt Q13976); test: Inhibition of PRKG1 at 3 uM
[27] = target: Platelet-derived growth factor receptor beta (Homo sapiens) (UniProt P09619); test: Inhibition of PDGFRB at 3 uM
[28] = target: Serine/threonine-protein kinase 25 (Homo sapiens) (UniProt O00506); test: Inhibition of YSK1 at 3 uM
CYP3A4 = CYP3A4 (Homo sapiens, UniProt P08684); test: Inhibition of human CYP3A4 at 10 uM; type: ADME
[29] = target: Rho-associated protein kinase 2 (Homo sapiens, UniProt O75116); test: Inhibition of ROCK2
[30] = target: D(1A) dopamine receptor (Homo sapiens) (UniProt P21728); test: Inhibition of human dopamine D1 receptor at 3 uM
[31] = target: D(4) dopamine receptor (Homo sapiens) (UniProt P21917); test: Inhibition of human dopamine D4 receptor at 3 uM
Summary of the method: (§1)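 Counter-screen binding/enzyme panel at single 3 μM, n=2; results as percent inhibition. Species per target as listed (rat NMDA, GABAA sites; human receptors, transporters; rabbit ACE).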

[32] = system: Tyrosine-protein kinase ABL1 (Homo sapiens), P00519 [F317I]; test: Inhibition of ABL1 F317I mutant at 3 uM
[33] = system: Tyrosine-protein kinase ABL1 (Homo sapiens), P00519 [T315I]; test: Inhibition of ABL1 T315I mutant at 3 uM
[34] = target: Bone morphogenetic protein receptor type-1B (Homo sapiens) (UniProt O00238); test: Inhibition of BMPR1B at 3 uM
[35] = target: Cytoplasmic tyrosine-protein kinase BMX (Homo sapiens) (UniProt P51813); test: Inhibition of BMX at 3 uM
[36] = target: Tyrosine-protein kinase BTK (Homo sapiens) (UniProt Q06187); test: Inhibition of BTK at 3 uM
[37] = target: Substance-P receptor (Homo sapiens) (UniProt P25103); test: Inhibition of human NK1 receptor at 3 uM; summary of the method: as §1
[38] = target: Serine/threonine-protein kinase DCLK2 (Homo sapiens) (UniProt Q8N568); test: Inhibition of DCAMKL2 at 3 uM
[39] = target: Myotonin-protein kinase (Homo sapiens) (UniProt Q09013); test: Inhibition of DMPK at 3 uM
[40] = system: Epidermal growth factor receptor (Homo sapiens), P00533 [G719S]; test: Inhibition of EGFR G719S mutant at 3 uM; type: protein assay
[41] = target: Serine/threonine-protein kinase MRCK alpha (Homo sapiens) (UniProt Q5VT25); conditions: 3 uM
Rattus norvegicus [42] = species on record: Rattus norvegicus; conditions: 3 uM
Homo sapiens = species on record: Homo sapiens; conditions: 3 uM
Rattus norvegicus [43] = species on record: Rattus norvegicus; conditions: 3 uM; remark: listed apart in the source
[44] = target: Mitogen-activated protein kinase kinase kinase 7 (TAK1) (Homo sapiens) (UniProt O43318); test: Inhibition of TAK1 at 3 uM

Serine/threonine-protein kinase tousled-like 2 (Homo sapiens), sequence (Q86UE8 whole entry, looked up): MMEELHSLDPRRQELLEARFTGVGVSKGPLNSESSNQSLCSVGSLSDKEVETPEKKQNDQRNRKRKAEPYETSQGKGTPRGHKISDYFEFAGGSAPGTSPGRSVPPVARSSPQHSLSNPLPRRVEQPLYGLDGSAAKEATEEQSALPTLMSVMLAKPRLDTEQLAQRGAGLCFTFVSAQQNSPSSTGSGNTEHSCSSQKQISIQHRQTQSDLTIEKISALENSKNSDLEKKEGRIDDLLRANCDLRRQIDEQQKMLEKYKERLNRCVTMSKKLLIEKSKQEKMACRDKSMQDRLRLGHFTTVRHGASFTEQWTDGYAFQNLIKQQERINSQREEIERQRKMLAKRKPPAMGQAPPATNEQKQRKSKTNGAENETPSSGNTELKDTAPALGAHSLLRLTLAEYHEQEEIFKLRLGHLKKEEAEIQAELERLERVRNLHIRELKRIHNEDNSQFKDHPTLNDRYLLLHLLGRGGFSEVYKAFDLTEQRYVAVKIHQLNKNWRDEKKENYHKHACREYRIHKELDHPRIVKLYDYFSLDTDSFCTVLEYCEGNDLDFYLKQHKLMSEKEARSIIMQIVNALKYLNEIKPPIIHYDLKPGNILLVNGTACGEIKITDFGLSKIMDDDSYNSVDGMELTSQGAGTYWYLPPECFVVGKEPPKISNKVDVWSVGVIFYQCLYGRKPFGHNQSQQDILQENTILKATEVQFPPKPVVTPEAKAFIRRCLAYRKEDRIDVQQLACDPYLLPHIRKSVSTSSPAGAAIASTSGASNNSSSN
Epidermal growth factor receptor (Homo sapiens), P00533 [L858R], sequence (P00533 whole entry L858R): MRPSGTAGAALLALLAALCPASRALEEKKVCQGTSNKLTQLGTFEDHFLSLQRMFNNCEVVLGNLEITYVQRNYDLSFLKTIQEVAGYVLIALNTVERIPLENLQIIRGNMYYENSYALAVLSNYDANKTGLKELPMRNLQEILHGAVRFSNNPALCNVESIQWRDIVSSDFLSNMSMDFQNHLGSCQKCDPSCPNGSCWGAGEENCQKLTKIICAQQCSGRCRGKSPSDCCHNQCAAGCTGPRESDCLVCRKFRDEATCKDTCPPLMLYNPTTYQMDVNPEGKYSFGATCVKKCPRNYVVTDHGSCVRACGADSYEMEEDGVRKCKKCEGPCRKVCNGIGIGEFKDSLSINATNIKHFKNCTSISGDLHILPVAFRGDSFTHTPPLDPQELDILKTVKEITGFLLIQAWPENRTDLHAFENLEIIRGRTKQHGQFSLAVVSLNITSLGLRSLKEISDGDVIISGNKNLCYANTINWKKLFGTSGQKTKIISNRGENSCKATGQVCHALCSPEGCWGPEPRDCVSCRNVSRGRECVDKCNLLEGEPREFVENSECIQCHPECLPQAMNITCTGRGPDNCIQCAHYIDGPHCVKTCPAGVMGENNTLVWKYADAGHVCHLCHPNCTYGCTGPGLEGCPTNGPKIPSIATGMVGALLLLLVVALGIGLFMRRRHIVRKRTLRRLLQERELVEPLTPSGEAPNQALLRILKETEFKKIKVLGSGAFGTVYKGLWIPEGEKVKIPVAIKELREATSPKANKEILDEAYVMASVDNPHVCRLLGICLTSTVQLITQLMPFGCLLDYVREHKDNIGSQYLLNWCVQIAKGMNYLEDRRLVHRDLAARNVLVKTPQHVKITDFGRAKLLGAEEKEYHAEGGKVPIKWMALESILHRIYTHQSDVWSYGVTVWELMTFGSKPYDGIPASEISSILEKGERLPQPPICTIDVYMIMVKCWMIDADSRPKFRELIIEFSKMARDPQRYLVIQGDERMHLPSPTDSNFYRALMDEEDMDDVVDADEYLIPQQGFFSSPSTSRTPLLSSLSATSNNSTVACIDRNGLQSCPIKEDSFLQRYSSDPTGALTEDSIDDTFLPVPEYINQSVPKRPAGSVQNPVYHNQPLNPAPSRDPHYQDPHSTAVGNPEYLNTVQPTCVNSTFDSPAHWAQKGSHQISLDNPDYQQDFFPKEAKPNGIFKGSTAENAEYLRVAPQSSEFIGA
Cytoplasmic tyrosine-protein kinase BMX (Homo sapiens), sequence (P51813 whole entry): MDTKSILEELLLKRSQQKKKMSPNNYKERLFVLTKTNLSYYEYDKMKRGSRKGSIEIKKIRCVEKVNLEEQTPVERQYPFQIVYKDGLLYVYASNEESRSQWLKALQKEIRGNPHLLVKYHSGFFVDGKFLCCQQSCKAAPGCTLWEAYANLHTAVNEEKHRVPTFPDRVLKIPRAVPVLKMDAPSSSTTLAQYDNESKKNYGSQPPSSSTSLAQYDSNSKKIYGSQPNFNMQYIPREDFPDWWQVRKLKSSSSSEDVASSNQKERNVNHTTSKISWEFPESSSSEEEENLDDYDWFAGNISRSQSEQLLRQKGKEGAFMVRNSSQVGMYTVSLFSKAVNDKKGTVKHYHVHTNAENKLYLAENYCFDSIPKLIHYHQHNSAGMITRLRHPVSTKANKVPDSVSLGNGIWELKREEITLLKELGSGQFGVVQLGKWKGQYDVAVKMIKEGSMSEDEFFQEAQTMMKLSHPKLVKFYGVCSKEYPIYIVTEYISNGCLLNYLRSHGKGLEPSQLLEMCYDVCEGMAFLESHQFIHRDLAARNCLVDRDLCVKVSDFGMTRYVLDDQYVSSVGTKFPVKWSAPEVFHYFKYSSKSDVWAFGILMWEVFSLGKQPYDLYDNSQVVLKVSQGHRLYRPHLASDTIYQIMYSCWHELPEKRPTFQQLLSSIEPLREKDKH
Epidermal growth factor receptor (Homo sapiens), P00533 [G719S], sequence (P00533 whole entry G719S): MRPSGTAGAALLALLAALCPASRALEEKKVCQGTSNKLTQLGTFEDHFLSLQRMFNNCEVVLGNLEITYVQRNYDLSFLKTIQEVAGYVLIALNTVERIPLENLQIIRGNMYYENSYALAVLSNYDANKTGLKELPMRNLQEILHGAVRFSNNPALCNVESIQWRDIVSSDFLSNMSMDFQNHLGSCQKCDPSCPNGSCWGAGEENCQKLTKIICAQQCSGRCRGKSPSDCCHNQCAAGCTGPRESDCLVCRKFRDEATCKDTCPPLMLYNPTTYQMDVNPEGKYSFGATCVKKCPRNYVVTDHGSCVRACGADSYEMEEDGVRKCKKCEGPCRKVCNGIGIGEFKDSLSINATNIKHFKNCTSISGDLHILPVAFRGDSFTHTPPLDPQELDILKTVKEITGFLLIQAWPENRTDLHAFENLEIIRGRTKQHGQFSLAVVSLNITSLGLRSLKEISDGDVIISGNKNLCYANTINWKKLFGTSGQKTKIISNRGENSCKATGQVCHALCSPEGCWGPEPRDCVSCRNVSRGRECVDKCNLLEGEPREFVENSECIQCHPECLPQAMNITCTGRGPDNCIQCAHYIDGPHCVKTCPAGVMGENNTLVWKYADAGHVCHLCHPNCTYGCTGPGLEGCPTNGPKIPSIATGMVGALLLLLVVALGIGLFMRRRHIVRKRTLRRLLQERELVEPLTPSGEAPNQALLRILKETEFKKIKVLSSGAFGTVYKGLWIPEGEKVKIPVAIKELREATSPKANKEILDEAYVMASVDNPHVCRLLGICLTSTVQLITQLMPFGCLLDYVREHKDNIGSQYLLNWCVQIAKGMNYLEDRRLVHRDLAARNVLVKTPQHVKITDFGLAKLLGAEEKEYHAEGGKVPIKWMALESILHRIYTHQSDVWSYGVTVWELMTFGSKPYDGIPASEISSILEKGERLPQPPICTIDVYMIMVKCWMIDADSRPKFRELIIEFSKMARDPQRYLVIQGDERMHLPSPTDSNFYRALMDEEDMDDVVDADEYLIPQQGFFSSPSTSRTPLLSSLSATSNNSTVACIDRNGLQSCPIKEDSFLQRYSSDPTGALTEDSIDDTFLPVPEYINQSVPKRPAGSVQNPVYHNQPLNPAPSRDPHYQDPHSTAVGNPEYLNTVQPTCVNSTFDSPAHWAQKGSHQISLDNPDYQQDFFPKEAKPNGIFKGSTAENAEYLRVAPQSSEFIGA
SRSF protein kinase 1 (Homo sapiens), sequence (Q96SB4 whole entry): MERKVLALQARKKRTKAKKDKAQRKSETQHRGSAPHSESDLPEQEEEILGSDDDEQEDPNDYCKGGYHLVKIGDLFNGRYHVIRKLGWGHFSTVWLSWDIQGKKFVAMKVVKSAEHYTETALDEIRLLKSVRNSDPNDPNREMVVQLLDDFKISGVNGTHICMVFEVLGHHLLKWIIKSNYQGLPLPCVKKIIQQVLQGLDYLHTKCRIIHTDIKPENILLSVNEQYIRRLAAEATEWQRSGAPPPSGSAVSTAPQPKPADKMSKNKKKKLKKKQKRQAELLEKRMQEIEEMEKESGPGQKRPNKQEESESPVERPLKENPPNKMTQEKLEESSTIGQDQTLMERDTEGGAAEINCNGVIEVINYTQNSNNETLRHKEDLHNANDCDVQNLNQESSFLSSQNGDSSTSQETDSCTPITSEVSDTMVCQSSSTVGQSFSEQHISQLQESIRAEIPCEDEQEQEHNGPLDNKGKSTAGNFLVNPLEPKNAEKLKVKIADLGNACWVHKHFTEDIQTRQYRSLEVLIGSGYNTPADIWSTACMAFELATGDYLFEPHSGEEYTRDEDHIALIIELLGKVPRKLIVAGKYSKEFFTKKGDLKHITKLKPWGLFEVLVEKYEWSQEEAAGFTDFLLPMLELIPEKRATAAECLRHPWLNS
Serine/threonine-protein kinase pim-2 (Homo sapiens), sequence (Q9P1W9 whole entry, looked up): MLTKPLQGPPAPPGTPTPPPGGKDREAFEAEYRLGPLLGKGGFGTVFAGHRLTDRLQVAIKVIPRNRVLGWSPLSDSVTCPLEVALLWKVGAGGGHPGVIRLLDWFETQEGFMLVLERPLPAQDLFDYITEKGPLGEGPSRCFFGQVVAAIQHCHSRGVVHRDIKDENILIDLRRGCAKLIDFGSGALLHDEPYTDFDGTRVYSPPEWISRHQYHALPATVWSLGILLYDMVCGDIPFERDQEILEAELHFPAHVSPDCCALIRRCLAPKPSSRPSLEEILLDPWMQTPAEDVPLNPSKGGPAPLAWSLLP

CN(C)CCOc1cc(-c2cn[nH]c2)ccc1NC(=O)C1COc2ccccc2O1 (stereo unspecified) [SR-3677]
-1%: inhibition (Rattus norvegicus [43])
0%: inhibition at 10 µM (CYP3A4)
12%: inhibition (Homo sapiens)
-2%: inhibition [31]
17%: inhibition [30]
47%: inhibition (Rattus norvegicus [42])
< 10%: inhibition [1] | inhibition [2] | inhibition [3] | inhibition [4] | inhibition [5] | inhibition [6] | inhibition [7] | inhibition [8] | inhibition [9] | inhibition [10] | inhibition [11] | inhibition [12] | inhibition [13] | inhibition [14] | inhibition [15] | inhibition [16] | inhibition [17] | inhibition [18] | inhibition [19] | inhibition [20] | inhibition [21] | inhibition [22] | inhibition [23] | inhibition [24] | inhibition [25] | inhibition [26] | inhibition [27] | inhibition [28] | inhibition [32] | inhibition [33] | inhibition [34] | inhibition [35] | inhibition [36] | inhibition [38] | inhibition [39] | inhibition [40] | inhibition [41] | inhibition [44]
-6%: inhibition [37]
8.49: pIC50 [29]
